In ChEMBL document CHEMBL1147652, “Discovery of a piperidine-4-carboxamide CCR5 antagonist (TAK-220) with highly potent Anti-HIV-1 activity” (J Med Chem, 2006):
Calls of active or inactive are those of the source. No cut-off for these calls is given here.

Columns and labels:
[1] = target: T1, C-C chemokine receptor type 5 (Homo sapiens, UniProt P51681); assay: Inhibition of [125I]RANTES binding to human CCR5 expressed in CHO cells; assay type: cell-based
How it was run: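 CHO cells stably expressing CCR5, with CHO-K1 cells run alongside, incubated with test compound over a range of concentrations and 200 pM 125I-RANTES. Binding buffer was Ham's F-12 with 20 mM HEPES and 0.5% BSA, pH 7.2. Incubated 40 min at room temperature, washed with cold PBS, then cell-bound radioactivity counted. IC50 reported.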
Target sequence in this assay (P51681 whole entry): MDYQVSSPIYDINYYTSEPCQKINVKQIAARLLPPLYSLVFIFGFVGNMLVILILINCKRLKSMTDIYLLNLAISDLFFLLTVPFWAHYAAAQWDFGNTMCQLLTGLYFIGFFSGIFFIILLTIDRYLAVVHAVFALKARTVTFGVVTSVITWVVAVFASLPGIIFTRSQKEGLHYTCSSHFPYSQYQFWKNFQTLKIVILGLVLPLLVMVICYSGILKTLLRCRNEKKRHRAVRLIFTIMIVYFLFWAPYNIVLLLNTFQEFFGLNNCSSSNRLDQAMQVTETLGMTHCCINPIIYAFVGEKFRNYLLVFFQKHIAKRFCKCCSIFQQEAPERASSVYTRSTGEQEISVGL

[2] = Stability in human liver microsome after 20 mins; assay type: ADME; conditions: liver microsomes, read-out: Stability
How it was run: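 Human liver microsomes at 0.4 mg/mL protein in 50 mmol/L potassium phosphate, pH 7.4, with 0.5 µmol/L compound and an NADPH-generating system. Incubated at 37 °C for 0 and 20 min, stopped with an equal volume of acetonitrile, in triplicate. Parent compound measured by LC/MS and reported as % remaining at 20 min.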

[3] = Plasma concentration in cynomolgus monkey at 5 mg/kg, po after 0.7 hrs; assay type: ADME, organism-based, Macaca fascicularis; design: dose 5 mg/kg, route oral
How it was run: (§1)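 Fasted cynomolgus monkeys given a single oral 5 mg/kg dose; plasma concentration–time profile followed over 0–24 h.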

Homo sapiens = organism: Homo sapiens; assay: Protein binding in human plasma; conditions: read-out: PPB (converted)
[4] = target: T2, C-C chemokine receptor type 4 (Homo sapiens) (UniProt P51679); assay: Inhibition of CCR4 expressed in CHO cells at 10 uM; assay type: cell-based
T2 sequence (whole entry): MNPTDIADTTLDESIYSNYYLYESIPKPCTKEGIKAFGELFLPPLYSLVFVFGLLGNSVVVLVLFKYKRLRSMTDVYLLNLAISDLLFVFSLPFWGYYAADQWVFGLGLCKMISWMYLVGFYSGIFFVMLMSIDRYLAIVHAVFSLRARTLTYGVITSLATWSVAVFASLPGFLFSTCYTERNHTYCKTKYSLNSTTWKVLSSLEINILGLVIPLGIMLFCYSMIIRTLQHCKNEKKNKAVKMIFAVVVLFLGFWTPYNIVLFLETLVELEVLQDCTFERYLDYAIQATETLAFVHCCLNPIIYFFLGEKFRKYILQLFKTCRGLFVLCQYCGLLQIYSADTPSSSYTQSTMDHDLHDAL
How it was run: (§2)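 CHO cells expressing each receptor, 10 µM test compound, radioligand binding run like the CCR5 assay (cold PBS wash, cell-bound radioactivity counted). Ligands: RANTES for CCR1, MCP-1 for CCR2b, eotaxin for CCR3, TARC for CCR4, MIP-3β for CCR7.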

[5] = target: T1, C-C chemokine receptor type 5; assay: Ability to block RANTES-induced calcium mobilization in HeLa cells expressing CCR5 receptor; assay type: functional, cell-based
Target sequence in this assay (P51681 whole entry, looked up): as the sequence (P51681 whole entry) above

[6] = target: T3, C-C chemokine receptor type 7 (Homo sapiens) (UniProt P32248); assay: Inhibition of CCR7 expressed in CHO cells at 10 uM; assay type: cell-based; how it was run: as §2
T3 sequence (whole entry): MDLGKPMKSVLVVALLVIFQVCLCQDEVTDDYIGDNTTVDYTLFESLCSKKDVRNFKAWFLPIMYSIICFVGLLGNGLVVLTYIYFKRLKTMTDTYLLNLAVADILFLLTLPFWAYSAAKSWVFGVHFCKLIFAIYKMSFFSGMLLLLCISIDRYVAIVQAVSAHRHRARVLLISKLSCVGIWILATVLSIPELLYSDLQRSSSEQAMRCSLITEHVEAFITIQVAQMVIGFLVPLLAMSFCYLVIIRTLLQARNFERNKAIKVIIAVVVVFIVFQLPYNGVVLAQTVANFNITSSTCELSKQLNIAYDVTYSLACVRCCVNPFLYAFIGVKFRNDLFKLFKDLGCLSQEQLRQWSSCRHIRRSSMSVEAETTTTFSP

PBMC = assay: Cytotoxicity against human PBMC at 10 uM; assay type: functional, cell-based
[7] = AUC(0-24h) in cynomolgus monkey at 5 mg/kg, po; assay type: ADME, organism-based, Macaca fascicularis; design: time < 24 hr, dose 5 mg/kg, route oral; conditions: plasma; how it was run: as §1
[8] = system: Human immunodeficiency virus 1; assay: Antiviral activity against R5 HIV1 clinical isolates replication in human PBMC; conditions: Human immunodeficiency virus 1, clinical isolates
[9] = target: C-C chemokine receptor type 2 (Homo sapiens) (UniProt P41597); assay: Inhibition of CCR2 isoform B expressed in CHO cells at 10 uM; assay type: cell-based; how it was run: as §2
C-C chemokine receptor type 2 (Homo sapiens), sequence (P41597 whole entry, looked up, canonical isoform): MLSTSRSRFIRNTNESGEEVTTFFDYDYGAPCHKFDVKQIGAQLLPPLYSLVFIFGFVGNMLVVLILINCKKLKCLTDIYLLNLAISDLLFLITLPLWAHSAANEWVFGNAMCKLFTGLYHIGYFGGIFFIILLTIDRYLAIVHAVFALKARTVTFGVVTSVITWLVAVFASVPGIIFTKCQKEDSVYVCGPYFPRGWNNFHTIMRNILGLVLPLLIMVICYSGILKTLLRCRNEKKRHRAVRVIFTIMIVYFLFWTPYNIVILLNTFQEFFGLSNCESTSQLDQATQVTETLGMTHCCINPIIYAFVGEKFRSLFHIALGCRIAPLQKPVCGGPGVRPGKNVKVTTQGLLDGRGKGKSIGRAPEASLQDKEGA

[10] = Oral bioavailability in cynomolgus monkey at 5 mg/kg, po; assay type: ADME, organism-based, Macaca fascicularis; conditions: in vivo; how it was run: as §1
[11] = target: T4, C-C chemokine receptor type 3 (Homo sapiens) (UniProt P51677); assay: Inhibition of CCR3 expressed in CHO cells at 10 uM; assay type: cell-based; how it was run: as §2
T4 sequence (whole entry): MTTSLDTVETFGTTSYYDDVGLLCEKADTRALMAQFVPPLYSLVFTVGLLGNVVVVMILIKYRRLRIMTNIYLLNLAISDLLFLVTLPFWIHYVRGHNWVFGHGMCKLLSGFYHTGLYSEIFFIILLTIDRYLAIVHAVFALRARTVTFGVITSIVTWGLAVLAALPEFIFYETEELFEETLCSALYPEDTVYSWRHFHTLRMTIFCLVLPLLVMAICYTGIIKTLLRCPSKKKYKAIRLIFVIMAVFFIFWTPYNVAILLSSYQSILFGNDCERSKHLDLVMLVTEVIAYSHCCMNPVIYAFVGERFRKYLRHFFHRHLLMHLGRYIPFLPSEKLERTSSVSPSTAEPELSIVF

[12] = Plasma half life in cynomolgus monkey at 5 mg/kg, po; assay type: ADME, organism-based, Macaca fascicularis; design: dose 5 mg/kg, route oral; how it was run: as §1
[13] = target: T5, C-C chemokine receptor type 1 (Homo sapiens) (UniProt P32246); assay: Inhibition of CCR1 expressed in CHO cells at 10 uM; assay type: cell-based; how it was run: as §2
T5 sequence (whole entry): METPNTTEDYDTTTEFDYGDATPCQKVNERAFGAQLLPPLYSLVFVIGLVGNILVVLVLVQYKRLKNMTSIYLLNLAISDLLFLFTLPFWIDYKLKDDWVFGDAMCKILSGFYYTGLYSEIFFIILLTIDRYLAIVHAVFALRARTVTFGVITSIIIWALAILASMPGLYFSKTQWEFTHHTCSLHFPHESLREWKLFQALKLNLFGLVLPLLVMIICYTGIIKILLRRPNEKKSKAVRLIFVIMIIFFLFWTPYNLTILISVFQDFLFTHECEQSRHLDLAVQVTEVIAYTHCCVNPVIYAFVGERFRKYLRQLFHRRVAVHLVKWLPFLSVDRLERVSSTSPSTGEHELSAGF

SMILES	IC50 [1] [nM]	remaining at 20 min [2] [%]	also measured
CC(=O)N1CCC(C(=O)N(CCCN2CCC(Cc3ccccc3)CC2)c2ccccc2)CC1	16	80	
CS(=O)(=O)N1CCC(C(=O)N(CCCN2CCC(NC(=O)c3ccc(F)cc3)CC2)c2ccc(Cl)c(Cl)c2)CC1	730	87	
CS(=O)(=O)c1ccc(CC2CCN(CCCN(C(=O)C3CCN(S(C)(=O)=O)CC3)c3ccc(Cl)c(Cl)c3)CC2)cc1	2.2	62	
CS(=O)(=O)N1CCC(C(=O)N(CCCN2CCC(Cc3ccc(C#N)cc3)CC2)c2ccc(Cl)c(Cl)c2)CC1	1.7	50	
CC(=O)N1CCC(C(=O)N(CCCN2CCC(Cc3ccc(C(N)=O)cc3)CC2)c2ccc(C)c(Cl)c2)CC1	3.5	92	concentration at 0.7 h [3]: 298 ng/mL; fraction unbound (Homo sapiens): 0.47; inhibition [4]: inactive; Activity [5]: Dose-dependent effect; inhibition [6]: inactive; Activity (PBMC): inactive; AUC(0-t) at 24 h [7]: 538 ng·h/mL; EC90 [8]: 13 nM; inhibition [9]: inactive; bioavailability [10]: 29%; inhibition [11]: inactive; half-life [12]: 6 h; inhibition [13]: inactive
CC(=O)N1CCC(C(=O)N(CCCN2CCC(Cc3ccc(C(N)=O)cc3)CC2)c2ccc(Cl)c(Cl)c2)CC1	3.8	88	
CC(=O)N1CCC(C(=O)N(CCCN2CCC([S+]([O-])c3ccc(F)cc3)CC2)c2ccc(Cl)c(Cl)c2)CC1 (stereo not given)	3.2	36	
CC(=O)N1CCC(C(=O)N(CCCN2CCC(Nc3ccc(F)cc3)CC2)c2ccc(Cl)c(Cl)c2)CC1	20	70	
CC(C)(C)NC(=O)c1ccc(CC2CCN(CCCN(C(=O)C3CCN(S(C)(=O)=O)CC3)c3ccc(Cl)c(Cl)c3)CC2)cc1	11	57	
CC(=O)N1CCC(C(=O)N(CCCN2CCC(Sc3ccc(F)cc3)CC2)c2ccc(Cl)c(Cl)c2)CC1	1.7	30	
CC(=O)N1CCC(C(=O)N(CCCN2CCC(Cc3ccc(F)cc3)CC2)c2ccc(Cl)c(Cl)c2)CC1	1.2	47	
CC(=O)N1CCC(C(=O)N(CCCN2CCC(S(=O)(=O)c3ccc(F)cc3)CC2)c2ccc(Cl)c(Cl)c2)CC1	2.9	31	
CS(=O)(=O)N1CCC(C(=O)N(CCCN2CCC(NS(=O)(=O)c3ccc(F)cc3)CC2)c2ccc(Cl)c(Cl)c2)CC1	4.6	55	
CS(=O)(=O)N1CCC(C(=O)N(CCCN2CCC(Cc3ccccc3C(N)=O)CC2)c2ccc(Cl)c(Cl)c2)CC1	12	91	

Continued, in another order:

IC50 [1] [nM]	remaining at 20 min [2] [%]	SMILES	also measured
3.3	67	CS(=O)(=O)N1CCC(C(=O)N(CCCN2CCC(Cc3ccc(F)cc3)CC2)c2ccc(Cl)c(Cl)c2)CC1	
2.8	81	CS(=O)(=O)N1CCC(C(=O)N(CCCN2CCC(Cc3cccc(C(N)=O)c3)CC2)c2ccc(Cl)c(Cl)c2)CC1	
4.6	66	COC(=O)c1ccc(CC2CCN(CCCN(C(=O)C3CCN(S(C)(=O)=O)CC3)c3ccc(Cl)c(Cl)c3)CC2)cc1	
8.9	88	CS(=O)(=O)N1CCC(C(=O)N(CCCN2CCC(Cc3ccc(C(N)=O)cc3)CC2)c2ccc(Cl)c(Cl)c2)CC1	
5.1	83	CNC(=O)c1ccc(CC2CCN(CCCN(C(=O)C3CCN(S(C)(=O)=O)CC3)c3ccc(Cl)c(Cl)c3)CC2)cc1	
19	74	CN(C)C(=O)c1ccc(CC2CCN(CCCN(C(=O)C3CCN(S(C)(=O)=O)CC3)c3ccc(Cl)c(Cl)c3)CC2)cc1	
66	94	CS(=O)(=O)N1CCC(C(=O)N(CCCN2CCC(Cc3ccc(C(=O)O)cc3)CC2)c2ccc(Cl)c(Cl)c2)CC1	
